Laboratory results reported in ChEMBL document CHEMBL5705888, “Substrate specificity and inhibitors of LRRK2, a protein kinase mutated in Parkinson's disease” (Biochem J, 2009).
The source made the active and inactive calls. The calls are words filed in the database; no cut-off is given here.

Experiments:
[1] = molecular target: Rho-associated protein kinase 2 (Homo sapiens, UniProt O75116); assay: Inhibition of ROCK2 in human Flp-In-T-REx-293 cells harboring GFP-tagged constitutively active G14V-Rho mutant assessed as inhibition of MYPT phosphorylation at Thr850 at 10 uM incubated for 1 hr by immunoblot analysis; type: cell-based
How it was run: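 Flp-In T-REx cells carrying GFP-tagged G14V-Rho were induced with 1 μg/ml doxycycline in the medium. Seven hours after induction, cells were treated with 10 μM inhibitor for 1 h. They were then lysed directly in SDS lysis buffer and run on 4–12% gels. Blots were probed with anti-MYPT pThr850 (1 μg/ml in 5% BSA/TBST), followed by HRP secondary and ECL detection.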

[2] = molecular target: cAMP-dependent protein kinase (PKA) (Homo sapiens) (UniProt P22694+P17612+P22612); assay: Inhibition of PKA (unknown origin) at 1 uM incubated for 30 mins in presence of [gamma-33P]ATP by multidrop micro reagent based assay relative to control; values are per cent of control
[3] = molecular target: Myosin light chain kinase, smooth muscle (Homo sapiens) (UniProt Q15746); assay: Inhibition of SmMLCK (unknown origin) at 1 uM incubated for 30 mins in presence of [gamma-33P]ATP by multidrop micro reagent based assay relative to control; values are per cent of control
Myosin light chain kinase, smooth muscle (Homo sapiens), sequence (Q15746 whole entry): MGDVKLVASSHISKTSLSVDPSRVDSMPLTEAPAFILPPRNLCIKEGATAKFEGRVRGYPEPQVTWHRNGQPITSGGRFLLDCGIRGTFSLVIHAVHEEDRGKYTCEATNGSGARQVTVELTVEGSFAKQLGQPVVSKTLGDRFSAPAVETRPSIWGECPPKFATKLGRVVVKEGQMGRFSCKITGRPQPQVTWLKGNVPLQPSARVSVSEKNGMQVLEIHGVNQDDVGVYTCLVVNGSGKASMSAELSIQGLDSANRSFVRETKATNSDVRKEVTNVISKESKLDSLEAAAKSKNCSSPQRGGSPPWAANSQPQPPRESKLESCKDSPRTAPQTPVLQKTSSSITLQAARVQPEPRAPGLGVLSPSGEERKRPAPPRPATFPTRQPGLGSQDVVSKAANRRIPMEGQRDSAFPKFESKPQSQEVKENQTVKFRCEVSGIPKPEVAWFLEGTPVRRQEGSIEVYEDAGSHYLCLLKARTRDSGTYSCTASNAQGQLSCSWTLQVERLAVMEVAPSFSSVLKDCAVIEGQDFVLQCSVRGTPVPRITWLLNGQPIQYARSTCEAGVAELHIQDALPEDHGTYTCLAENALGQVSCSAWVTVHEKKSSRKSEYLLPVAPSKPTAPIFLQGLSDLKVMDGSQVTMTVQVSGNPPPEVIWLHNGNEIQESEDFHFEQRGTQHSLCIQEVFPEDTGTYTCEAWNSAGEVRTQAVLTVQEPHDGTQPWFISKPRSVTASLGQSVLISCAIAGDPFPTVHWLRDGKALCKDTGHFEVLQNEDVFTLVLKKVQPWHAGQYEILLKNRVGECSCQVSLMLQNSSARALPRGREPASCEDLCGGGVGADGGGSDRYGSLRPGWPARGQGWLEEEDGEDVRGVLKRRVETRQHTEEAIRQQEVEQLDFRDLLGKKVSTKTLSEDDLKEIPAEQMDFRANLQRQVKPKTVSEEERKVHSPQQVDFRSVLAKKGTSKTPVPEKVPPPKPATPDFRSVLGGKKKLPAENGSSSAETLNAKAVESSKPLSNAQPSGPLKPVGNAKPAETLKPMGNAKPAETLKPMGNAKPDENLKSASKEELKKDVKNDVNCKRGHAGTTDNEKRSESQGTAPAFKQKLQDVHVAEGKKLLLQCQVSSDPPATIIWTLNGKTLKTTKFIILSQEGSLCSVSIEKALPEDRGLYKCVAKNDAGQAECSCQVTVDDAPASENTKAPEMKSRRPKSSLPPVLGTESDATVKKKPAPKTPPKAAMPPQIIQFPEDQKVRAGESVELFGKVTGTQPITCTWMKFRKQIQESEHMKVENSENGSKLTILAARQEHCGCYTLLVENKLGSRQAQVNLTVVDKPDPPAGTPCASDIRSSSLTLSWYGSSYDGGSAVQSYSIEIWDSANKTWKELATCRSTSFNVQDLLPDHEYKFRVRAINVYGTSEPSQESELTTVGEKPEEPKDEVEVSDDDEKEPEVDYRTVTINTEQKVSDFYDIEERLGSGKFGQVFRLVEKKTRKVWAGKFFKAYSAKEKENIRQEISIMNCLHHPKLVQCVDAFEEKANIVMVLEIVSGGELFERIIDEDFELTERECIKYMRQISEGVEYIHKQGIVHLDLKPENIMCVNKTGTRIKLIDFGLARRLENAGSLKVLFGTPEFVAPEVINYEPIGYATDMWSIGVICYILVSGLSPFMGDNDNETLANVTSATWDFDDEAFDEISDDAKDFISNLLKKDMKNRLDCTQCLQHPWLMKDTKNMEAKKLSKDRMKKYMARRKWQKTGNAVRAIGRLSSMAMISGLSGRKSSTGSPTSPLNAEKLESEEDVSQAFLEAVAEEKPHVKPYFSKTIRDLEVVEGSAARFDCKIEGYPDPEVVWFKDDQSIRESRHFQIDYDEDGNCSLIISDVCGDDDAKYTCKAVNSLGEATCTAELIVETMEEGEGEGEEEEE

[4] = molecular target: T1, Mitogen-activated protein kinase 12 (Homo sapiens) (UniProt P53778); assay: Inhibition of p38gamma MAPK (unknown origin) at 1 uM incubated for 30 mins in presence of [gamma-33P]ATP by multidrop micro reagent based assay relative to control; values are per cent of control
T1 sequence (whole entry): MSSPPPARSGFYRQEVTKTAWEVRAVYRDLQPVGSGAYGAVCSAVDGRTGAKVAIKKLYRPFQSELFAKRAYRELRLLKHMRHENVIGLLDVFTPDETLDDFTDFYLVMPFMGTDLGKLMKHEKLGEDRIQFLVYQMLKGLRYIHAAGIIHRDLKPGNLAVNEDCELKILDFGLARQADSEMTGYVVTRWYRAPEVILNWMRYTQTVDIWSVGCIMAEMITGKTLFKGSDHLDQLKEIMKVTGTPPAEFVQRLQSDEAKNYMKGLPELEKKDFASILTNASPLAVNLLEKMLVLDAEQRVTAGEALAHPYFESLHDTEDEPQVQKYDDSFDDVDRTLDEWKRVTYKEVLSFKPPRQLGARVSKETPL

[5] = molecular target: T2, Serine/threonine-protein kinase STK11 (Homo sapiens) (UniProt Q15831); assay: Inhibition of LKB1 (unknown origin) at 1 uM incubated for 30 mins in presence of [gamma-33P]ATP by multidrop micro reagent based assay relative to control
T2 sequence (whole entry): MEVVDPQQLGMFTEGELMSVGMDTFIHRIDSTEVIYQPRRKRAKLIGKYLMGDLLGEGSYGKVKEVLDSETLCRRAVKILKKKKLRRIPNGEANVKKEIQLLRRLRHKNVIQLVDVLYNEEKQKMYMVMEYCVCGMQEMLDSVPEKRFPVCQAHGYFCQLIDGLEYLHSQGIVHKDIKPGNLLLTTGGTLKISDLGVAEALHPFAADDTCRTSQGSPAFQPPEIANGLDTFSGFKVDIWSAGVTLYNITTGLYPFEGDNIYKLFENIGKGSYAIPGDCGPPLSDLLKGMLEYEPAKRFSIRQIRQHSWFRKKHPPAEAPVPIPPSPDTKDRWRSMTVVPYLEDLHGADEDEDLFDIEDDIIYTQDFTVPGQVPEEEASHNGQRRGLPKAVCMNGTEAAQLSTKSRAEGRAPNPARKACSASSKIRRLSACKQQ

[6] = molecular target: T3, Dual specificity tyrosine-phosphorylation-regulated kinase 2 (Homo sapiens) (UniProt Q92630); assay: Inhibition of DYRK2 (unknown origin) at 1 uM incubated for 30 mins in presence of [gamma-33P]ATP by multidrop micro reagent based assay relative to control; values are per cent of control
T3 sequence (whole entry): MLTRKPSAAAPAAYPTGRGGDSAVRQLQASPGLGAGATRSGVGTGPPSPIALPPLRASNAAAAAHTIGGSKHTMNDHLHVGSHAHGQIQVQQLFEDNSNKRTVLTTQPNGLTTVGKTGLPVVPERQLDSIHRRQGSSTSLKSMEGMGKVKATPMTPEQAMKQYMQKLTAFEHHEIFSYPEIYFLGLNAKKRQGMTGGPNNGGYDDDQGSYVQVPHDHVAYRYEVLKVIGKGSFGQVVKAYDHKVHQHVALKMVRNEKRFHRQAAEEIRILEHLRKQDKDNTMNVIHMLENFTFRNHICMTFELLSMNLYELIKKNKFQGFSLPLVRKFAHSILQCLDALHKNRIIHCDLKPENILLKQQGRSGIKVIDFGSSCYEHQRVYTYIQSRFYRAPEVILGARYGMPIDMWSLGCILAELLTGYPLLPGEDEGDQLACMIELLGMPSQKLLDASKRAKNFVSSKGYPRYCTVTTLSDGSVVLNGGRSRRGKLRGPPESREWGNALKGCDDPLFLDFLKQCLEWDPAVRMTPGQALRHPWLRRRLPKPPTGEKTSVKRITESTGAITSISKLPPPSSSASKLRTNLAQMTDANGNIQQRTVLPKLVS

[7] = molecular target: Mitogen-activated protein kinase 3 (Homo sapiens) (UniProt P27361); assay: Inhibition of ERK1 (unknown origin) at 1 uM incubated for 30 mins in presence of [gamma-33P]ATP by multidrop micro reagent based assay relative to control; values are per cent of control
Mitogen-activated protein kinase 3 (Homo sapiens), sequence (P27361 whole entry): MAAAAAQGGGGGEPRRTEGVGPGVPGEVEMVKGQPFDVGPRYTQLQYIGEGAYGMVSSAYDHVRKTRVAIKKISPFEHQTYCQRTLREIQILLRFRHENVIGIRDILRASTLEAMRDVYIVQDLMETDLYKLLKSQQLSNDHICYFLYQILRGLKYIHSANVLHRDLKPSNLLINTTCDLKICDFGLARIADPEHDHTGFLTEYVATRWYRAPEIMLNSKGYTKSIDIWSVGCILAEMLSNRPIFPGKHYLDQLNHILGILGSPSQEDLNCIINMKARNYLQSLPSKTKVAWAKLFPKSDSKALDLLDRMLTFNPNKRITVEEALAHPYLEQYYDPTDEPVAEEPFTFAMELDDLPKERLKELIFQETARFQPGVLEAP

[8] = molecular target: RAC-alpha serine/threonine-protein kinase (Homo sapiens) (UniProt P31749); assay: Inhibition of PKBalpha (unknown origin) at 1 uM incubated for 30 mins in presence of [gamma-33P]ATP by multidrop micro reagent based assay relative to control; values are per cent of control
[9] = molecular target: Mitogen-activated protein kinase 14 (Homo sapiens) (UniProt Q16539); assay: Inhibition of p38alpha MAPK (unknown origin) at 1 uM incubated for 30 mins in presence of [gamma-33P]ATP by multidrop micro reagent based assay relative to control; values are per cent of control
[10] = molecular target: Serine/threonine-protein kinase PAK 5 (Homo sapiens) (UniProt Q9P286); assay: Inhibition of PAK5 (unknown origin) at 1 uM incubated for 30 mins in presence of [gamma-33P]ATP by multidrop micro reagent based assay relative to control; values are per cent of control
[11] = tested on: Leucine-rich repeat serine/threonine-protein kinase 2 (Homo sapiens), Q5S007 [G2019S]; assay: Inhibition of LRRK2 G2019S mutant (unknown origin) at 1 uM incubated for 30 mins in presence of [gamma-33P]ATP by multidrop micro reagent based assay relative to control; values are per cent of control
Leucine-rich repeat serine/threonine-protein kinase 2 (Homo sapiens), Q5S007 [G2019S], sequence (Q5S007 whole entry G2019S): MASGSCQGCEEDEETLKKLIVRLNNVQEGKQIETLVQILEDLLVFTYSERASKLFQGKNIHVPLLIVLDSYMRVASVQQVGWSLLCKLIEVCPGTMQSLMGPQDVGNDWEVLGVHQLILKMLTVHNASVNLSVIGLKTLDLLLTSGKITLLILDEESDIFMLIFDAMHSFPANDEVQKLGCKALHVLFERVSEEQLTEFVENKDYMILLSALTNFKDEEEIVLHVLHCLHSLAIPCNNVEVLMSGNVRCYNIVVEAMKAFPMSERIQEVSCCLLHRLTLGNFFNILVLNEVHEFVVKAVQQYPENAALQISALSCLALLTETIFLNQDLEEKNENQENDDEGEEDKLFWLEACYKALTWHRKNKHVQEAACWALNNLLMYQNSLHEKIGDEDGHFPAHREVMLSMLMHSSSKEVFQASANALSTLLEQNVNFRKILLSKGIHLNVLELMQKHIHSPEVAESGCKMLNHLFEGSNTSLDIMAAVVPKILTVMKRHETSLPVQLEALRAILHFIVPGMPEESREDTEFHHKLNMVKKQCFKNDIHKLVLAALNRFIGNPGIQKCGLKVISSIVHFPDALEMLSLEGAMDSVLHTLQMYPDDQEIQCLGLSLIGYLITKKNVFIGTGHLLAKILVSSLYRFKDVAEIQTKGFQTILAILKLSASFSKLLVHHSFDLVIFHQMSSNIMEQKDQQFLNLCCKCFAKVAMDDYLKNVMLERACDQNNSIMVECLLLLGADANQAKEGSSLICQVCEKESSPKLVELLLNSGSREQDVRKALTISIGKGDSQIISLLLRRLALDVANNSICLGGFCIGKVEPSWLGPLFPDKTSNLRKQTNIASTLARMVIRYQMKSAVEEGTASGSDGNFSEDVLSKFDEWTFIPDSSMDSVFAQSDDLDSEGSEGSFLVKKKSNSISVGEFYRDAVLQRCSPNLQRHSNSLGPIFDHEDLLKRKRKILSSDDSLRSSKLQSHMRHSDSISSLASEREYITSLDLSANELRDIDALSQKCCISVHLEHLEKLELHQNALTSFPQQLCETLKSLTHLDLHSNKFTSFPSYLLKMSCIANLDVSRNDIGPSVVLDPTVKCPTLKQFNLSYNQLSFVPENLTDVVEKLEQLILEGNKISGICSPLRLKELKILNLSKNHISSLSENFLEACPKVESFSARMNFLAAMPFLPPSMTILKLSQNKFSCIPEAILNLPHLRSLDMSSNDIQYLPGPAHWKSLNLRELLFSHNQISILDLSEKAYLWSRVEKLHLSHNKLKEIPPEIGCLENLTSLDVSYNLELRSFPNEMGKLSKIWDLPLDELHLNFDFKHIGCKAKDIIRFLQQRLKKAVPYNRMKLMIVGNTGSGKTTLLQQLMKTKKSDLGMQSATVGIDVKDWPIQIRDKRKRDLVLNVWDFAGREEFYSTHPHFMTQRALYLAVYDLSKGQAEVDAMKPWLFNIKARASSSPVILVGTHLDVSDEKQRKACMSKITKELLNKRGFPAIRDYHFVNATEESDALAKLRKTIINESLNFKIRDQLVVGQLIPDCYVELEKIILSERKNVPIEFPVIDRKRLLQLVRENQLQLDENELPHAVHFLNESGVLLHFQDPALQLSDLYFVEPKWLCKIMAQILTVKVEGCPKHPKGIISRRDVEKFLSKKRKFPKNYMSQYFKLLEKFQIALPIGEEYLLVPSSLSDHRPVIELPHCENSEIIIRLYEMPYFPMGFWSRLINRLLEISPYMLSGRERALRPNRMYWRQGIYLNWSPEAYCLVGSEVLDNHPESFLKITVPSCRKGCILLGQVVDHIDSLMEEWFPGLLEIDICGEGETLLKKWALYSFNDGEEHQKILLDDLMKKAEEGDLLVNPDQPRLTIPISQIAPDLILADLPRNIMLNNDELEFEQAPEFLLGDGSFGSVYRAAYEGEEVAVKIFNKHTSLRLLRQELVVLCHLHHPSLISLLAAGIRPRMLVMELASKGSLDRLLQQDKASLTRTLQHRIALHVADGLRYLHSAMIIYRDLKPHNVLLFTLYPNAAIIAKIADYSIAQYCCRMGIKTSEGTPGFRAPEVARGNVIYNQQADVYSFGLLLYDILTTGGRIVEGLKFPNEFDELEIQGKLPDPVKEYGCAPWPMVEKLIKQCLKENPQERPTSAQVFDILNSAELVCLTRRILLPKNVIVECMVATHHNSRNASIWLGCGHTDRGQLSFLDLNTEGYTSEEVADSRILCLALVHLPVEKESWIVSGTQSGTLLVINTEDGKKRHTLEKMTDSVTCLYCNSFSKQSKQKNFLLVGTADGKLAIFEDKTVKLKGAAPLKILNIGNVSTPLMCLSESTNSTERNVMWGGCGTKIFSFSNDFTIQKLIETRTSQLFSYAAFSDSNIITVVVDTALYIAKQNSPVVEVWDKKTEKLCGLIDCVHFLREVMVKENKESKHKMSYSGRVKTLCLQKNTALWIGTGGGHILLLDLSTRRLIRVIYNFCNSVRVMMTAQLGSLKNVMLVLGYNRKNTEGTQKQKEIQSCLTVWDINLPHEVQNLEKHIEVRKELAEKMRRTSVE

SMILES | inhibition [1] | residual activity [2] | residual activity [3] | residual activity [4] | inhibition [5] | residual activity [6] | residual activity [7] | residual activity [8] | residual activity [9] | residual activity [10] | residual activity [11]
C[C@@H](N)[C@H]1CC[C@H](C(=O)Nc2ccncc2)CC1 | Active | – | – | – | – | – | – | – | – | – | –
CCn1c(-c2nonc2N)nc2cnc(Oc3cccc(NC(=O)c4ccc(OCCN5CCOCC5)cc4)c3)cc21 [GSK-269962A] | – | 22% | 65% | 72% | 58% | 64% | 106% | 26% | 108% | 102% | 66%
CCN(CC)CCNC(=O)c1c(C)[nH]c(/C=C2\C(=O)Nc3ccc(F)cc32)c1C | – | – | – | – | – | – | – | 73% | – | – | –
Cc1cncc2cccc(S(=O)(=O)N3CCCNC[C@@H]3C)c12 | Active | 76% | 96% | 101% | 50% | 84% | 105% | 64% | 109% | 100% | 13%
CC1=C(C(=O)Nc2cc3cn[nH]c3cc2F)C(c2ccc(C(F)(F)F)cc2)CC(=O)N1 (centres undefined) | Active | 88% | 73% | 112% | 58% | 92% | 90% | 72% | 103% | 107% | 97%
